From ChEMBL document CHEMBL4177603 (Bioorg Med Chem Lett, 2017)

Assays:
[1] = target: Histamine H3 receptor (Homo sapiens) (UniProt Q9Y5N1); assay: Agonist activity at recombinant human H3 receptor expressed in CHOK1 cells assessed as increase in cAMP accumulation at 10 uM measured after 10 mins by HTRF assay relative to control; format: functional, cell-based
[2] = target: Epidermal growth factor receptor (Homo sapiens) (UniProt P00533); assay: Displacement of [125I] EGF from EGFR in human A431 cells at 10 uM after 60 mins by scintillation counting method; format: cell-based
[3] = Clearance in rat plasma at 0.3 mg/kg, iv via infusion for 1 hr; format: ADME, organism-based
[4] = target: Angiotensin-converting enzyme (Homo sapiens) (UniProt P12821); assay: Inhibition of ACE (unknown origin) at 10 uM by radioligand binding assay relative to control
[5] = target: Kappa-type opioid receptor (Homo sapiens) (UniProt P41145); assay: Agonist activity at human KOR assessed as increase in calcium flux at 10 uM by fluorimetric method relative to control; format: functional
[6] = target: Substance-P receptor (Homo sapiens) (UniProt P25103); assay: Agonist activity at human NK1 receptor expressed in U373MG cells assessed as increase in calcium flux at 10 uM by fluorimetric method relative to control; format: functional, cell-based
[7] = Inhibition of dog Nav1.7 expressed in HEK cells by automated patchXpress electrophysiology method; format: cell-based; conditions: HEK293
[8] = Clearance in dog plasma at 0.3 mg/kg, iv via infusion for 0.5 hrs; format: ADME, organism-based, Canis lupus familiaris
[9] = target: T1, Alpha-1A adrenergic receptor (Homo sapiens) (UniProt P35348); assay: Agonist activity at recombinant human alpha1a receptor expressed in CHOK1 cells assessed as increase in calcium flux at 10 uM by fluorescence assay relative to control; format: functional, cell-based
T1 sequence (whole entry): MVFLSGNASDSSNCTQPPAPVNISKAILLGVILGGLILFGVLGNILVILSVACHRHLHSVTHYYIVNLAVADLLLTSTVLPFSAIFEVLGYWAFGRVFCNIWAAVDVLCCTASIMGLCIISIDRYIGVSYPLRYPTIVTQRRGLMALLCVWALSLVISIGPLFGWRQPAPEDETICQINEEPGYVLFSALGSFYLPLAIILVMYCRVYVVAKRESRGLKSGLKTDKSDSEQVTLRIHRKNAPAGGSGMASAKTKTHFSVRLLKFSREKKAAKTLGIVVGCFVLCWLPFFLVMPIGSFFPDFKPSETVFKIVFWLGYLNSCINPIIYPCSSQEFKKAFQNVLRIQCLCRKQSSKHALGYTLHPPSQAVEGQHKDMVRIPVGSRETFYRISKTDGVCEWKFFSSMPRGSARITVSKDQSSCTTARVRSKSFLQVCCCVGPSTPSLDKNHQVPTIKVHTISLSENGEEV

[10] = Drug recovery in bile duct-cannulated rat bile at 0.3 mg/kg, iv via infusion for 1 hr; format: ADME, organism-based; conditions: read-out: Drug recovery
[11] = target: Cytochrome P450 1A2 (Homo sapiens, UniProt P05177); assay: Inhibition of CYP1A2 (unknown origin); format: ADME
Cytochrome P450 1A2, sequence (P05177 whole entry): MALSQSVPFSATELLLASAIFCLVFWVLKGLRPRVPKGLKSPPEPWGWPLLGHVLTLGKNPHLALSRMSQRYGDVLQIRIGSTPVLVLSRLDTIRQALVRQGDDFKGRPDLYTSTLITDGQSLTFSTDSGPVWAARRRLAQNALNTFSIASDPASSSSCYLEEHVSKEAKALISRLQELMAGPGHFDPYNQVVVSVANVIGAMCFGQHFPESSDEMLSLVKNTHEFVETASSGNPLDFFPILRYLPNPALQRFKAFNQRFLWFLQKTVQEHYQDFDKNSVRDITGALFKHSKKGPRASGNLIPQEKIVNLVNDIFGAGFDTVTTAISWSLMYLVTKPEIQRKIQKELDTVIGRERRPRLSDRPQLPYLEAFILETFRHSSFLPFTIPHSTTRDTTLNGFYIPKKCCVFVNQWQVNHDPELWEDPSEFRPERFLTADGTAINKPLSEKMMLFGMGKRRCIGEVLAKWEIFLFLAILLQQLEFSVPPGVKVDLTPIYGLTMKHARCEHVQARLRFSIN

[12] = Intrinsic clearance in human liver microsomes; format: ADME, microsome; conditions: read-out: CLH
[13] = target: 5-hydroxytryptamine receptor 4 (Homo sapiens) (UniProt Q13639); assay: Agonist activity at recombinant human 5-HT4E expressed in CHOK1 cells assessed as increase in cAMP accumulation at 10 uM measured after 30 mins by HTRF assay relative to control; format: functional, cell-based
5-hydroxytryptamine receptor 4 (Homo sapiens), sequence (Q13639 whole entry): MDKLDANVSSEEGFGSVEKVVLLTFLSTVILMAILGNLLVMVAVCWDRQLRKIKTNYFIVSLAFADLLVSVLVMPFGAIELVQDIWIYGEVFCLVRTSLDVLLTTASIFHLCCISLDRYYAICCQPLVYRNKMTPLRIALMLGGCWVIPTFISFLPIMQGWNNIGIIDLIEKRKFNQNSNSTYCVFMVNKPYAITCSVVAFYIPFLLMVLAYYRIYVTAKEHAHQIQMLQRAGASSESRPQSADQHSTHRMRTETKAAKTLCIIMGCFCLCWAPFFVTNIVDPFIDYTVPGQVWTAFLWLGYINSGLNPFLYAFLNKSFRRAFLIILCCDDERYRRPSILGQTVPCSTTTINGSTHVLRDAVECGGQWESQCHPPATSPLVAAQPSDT

[14] = Solubility of the compound in aqueous buffer at pH 5.5; format: physicochemical
[15] = Clearance in iv dosed mouse blood; format: ADME, organism-based; conditions: whole blood
Method in brief: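 Blood clearance was calculated from the measured plasma clearance and the measured blood:plasma ratio.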

[16] = target: T2, Muscarinic acetylcholine receptor M1 (Homo sapiens) (UniProt P11229); assay: Antagonist activity at human M1 receptor expressed in CHOK1 cells assessed as inhibition of acetylcholine-induced calcium flux at 10 uM by fluorimetric method relative to control; format: functional, cell-based
T2 sequence (whole entry): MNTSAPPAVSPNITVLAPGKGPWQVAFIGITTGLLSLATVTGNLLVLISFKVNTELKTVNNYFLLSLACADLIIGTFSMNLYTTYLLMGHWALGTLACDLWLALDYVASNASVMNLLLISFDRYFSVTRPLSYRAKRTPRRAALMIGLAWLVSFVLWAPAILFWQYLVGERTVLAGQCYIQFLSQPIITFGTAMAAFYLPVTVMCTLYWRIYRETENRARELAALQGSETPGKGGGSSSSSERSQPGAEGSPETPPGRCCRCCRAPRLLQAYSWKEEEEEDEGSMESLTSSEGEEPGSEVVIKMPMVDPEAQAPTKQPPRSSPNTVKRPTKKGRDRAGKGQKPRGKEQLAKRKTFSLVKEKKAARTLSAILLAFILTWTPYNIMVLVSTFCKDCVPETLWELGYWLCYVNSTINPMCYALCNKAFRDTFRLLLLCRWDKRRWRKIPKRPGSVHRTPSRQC

[17] = target: Beta-2 adrenergic receptor (Homo sapiens) (UniProt P07550); assay: Antagonist activity at recombinant human beta2 receptor expressed in CHOK1 cells assessed as inhibition of isoproterenol-induced cAMP accumulation at 10 uM after 30 mins by HTRF assay relative to control; format: functional, cell-based
[18] = target: Voltage-gated inwardly rectifying potassium channel KCNH2 (Homo sapiens, UniProt Q12809); assay: Inhibition of human ERG by PatchXpress electrophysiology method
Voltage-gated inwardly rectifying potassium channel KCNH2, sequence (Q12809 whole entry): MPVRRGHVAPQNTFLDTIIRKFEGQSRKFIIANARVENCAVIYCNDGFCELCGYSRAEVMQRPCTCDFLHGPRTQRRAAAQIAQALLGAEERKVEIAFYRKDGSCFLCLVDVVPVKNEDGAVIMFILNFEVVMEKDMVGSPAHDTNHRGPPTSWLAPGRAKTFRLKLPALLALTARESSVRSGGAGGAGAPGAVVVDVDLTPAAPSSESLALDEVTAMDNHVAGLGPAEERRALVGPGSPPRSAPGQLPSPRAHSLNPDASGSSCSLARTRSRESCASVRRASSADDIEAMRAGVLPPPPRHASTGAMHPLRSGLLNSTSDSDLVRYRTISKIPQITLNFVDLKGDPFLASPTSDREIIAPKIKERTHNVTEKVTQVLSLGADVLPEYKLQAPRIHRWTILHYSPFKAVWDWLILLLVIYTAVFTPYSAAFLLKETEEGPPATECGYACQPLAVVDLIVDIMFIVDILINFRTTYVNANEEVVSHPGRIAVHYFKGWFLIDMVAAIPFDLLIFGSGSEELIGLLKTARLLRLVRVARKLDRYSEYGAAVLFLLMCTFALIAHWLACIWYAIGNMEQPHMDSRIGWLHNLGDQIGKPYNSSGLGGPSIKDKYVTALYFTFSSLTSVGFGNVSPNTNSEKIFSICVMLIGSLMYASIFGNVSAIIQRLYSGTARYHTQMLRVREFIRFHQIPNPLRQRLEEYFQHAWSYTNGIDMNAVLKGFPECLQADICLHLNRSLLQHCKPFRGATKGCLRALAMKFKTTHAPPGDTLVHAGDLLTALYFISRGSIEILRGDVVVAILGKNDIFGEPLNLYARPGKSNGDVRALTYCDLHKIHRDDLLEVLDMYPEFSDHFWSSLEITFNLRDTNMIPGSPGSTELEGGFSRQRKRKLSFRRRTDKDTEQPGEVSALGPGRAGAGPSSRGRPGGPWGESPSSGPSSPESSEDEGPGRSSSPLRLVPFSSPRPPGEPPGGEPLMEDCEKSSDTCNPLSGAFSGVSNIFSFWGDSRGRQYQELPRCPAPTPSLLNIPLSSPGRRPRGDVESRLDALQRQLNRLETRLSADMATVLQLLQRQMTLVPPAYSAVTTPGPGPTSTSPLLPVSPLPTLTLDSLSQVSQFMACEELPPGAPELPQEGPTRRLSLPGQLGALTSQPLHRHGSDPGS

[19] = target: 5-hydroxytryptamine receptor 1B (Homo sapiens, UniProt P28222); assay: Agonist activity at human 5-HT1B receptor expressed in HeLa cells assessed as increase in cAMP accumulation measured after 20 mins by HTRF method; format: functional, cell-based
5-hydroxytryptamine receptor 1B, sequence (P28222 whole entry): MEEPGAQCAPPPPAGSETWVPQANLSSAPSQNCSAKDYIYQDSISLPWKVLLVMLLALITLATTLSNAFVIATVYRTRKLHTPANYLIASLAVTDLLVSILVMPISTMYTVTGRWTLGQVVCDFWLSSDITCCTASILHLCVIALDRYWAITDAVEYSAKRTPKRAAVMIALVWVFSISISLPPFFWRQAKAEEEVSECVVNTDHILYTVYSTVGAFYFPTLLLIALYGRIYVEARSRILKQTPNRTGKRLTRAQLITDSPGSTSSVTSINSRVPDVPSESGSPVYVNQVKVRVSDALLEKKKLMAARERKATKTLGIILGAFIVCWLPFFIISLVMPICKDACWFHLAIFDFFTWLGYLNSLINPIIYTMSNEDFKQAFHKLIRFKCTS

[20] = target: Cytochrome P450 2D6 (Homo sapiens, UniProt P10635); assay: Inhibition of CYP2D6 (unknown origin); format: ADME
Cytochrome P450 2D6, sequence (P10635 whole entry): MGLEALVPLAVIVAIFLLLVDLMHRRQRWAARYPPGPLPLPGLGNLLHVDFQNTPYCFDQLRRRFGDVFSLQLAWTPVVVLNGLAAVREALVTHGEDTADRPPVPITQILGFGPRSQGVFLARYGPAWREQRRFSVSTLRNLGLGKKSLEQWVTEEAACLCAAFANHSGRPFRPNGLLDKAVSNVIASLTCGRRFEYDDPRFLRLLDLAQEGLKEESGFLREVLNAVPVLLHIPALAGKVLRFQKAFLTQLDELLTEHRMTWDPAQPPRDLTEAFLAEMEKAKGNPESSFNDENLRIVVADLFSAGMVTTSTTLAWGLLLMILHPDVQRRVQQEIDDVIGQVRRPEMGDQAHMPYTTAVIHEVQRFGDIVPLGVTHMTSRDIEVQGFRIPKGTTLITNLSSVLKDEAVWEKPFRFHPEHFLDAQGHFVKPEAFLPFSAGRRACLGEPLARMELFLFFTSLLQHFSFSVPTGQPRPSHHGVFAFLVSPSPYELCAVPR

[21] = target: Cholecystokinin receptor type A (Homo sapiens) (UniProt P32238); assay: Agonist activity at recombinant human CCK1 receptor expressed in CHOK1 cells assessed as increase in cAMP accumulation at 10 uM after 30 mins by HTRF assay relative to control
Cholecystokinin receptor type A (Homo sapiens), sequence (P32238 whole entry, looked up): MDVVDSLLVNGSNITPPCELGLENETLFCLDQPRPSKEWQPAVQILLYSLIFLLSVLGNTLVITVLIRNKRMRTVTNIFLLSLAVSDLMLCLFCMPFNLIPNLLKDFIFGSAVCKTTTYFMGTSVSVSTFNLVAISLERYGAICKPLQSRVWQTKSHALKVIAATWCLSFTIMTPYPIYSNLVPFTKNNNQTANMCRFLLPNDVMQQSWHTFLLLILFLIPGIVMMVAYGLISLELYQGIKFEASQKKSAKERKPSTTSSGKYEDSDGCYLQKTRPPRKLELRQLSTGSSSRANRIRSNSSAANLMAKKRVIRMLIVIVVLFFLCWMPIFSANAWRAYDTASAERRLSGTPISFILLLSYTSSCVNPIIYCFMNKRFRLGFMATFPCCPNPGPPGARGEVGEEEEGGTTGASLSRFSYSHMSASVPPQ

[22] = target: Delta-type opioid receptor (Homo sapiens) (UniProt P41143); assay: Agonist activity at human DOR expressed in Chem1 cells assessed as increase in calcium flux at 10 uM by fluorimetric method relative to control; format: functional, cell-based
Delta-type opioid receptor (Homo sapiens), sequence (P41143 whole entry): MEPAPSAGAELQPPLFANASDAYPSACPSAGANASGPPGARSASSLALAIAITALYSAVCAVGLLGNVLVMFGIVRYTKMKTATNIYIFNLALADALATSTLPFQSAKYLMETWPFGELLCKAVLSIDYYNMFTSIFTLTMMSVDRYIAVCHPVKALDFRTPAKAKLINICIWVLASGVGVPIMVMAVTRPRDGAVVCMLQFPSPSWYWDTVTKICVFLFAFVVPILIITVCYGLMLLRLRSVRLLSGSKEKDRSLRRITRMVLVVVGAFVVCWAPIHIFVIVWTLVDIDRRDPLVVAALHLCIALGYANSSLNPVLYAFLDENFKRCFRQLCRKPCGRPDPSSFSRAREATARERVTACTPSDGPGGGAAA

[23] = target: Sodium-dependent dopamine transporter (Homo sapiens, UniProt Q01959); assay: Displacement of [3H]BTCP from recombinant human dopamine transporter at 10 uM after 120 mins by scintillation counting method
[24] = target: D(1A) dopamine receptor (Homo sapiens) (UniProt P21728); assay: Agonist activity at recombinant human D1 receptor expressed in CHOK1 cells assessed as increase in cAMP accumulation at 10 uM after 30 mins by HTRF assay relative to control; format: functional, cell-based
D(1A) dopamine receptor (Homo sapiens), sequence (P21728 whole entry, the tested form may be a part): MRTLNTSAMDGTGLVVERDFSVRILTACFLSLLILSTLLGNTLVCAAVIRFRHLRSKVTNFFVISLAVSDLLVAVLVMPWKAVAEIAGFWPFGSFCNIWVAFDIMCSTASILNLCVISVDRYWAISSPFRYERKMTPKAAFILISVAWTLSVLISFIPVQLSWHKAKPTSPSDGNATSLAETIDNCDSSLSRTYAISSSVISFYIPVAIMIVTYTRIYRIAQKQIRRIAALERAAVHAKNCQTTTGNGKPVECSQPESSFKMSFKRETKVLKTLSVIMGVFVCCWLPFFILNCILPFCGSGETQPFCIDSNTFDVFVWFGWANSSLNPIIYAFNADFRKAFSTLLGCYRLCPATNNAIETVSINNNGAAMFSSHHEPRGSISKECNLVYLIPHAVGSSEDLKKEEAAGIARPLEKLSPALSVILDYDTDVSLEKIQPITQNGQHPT

[25] = Volume of distribution at steady state in dog at 0.3 mg/kg, iv via infusion for 0.5 hrs; format: ADME, organism-based, Canis lupus familiaris; conditions: in vivo, read-out: Vdss
[26] = target: Cytochrome P450 3A4 (Homo sapiens, UniProt P08684); assay: Inhibition of CYP3A4 (unknown origin); format: ADME
Cytochrome P450 3A4, sequence (P08684 whole entry): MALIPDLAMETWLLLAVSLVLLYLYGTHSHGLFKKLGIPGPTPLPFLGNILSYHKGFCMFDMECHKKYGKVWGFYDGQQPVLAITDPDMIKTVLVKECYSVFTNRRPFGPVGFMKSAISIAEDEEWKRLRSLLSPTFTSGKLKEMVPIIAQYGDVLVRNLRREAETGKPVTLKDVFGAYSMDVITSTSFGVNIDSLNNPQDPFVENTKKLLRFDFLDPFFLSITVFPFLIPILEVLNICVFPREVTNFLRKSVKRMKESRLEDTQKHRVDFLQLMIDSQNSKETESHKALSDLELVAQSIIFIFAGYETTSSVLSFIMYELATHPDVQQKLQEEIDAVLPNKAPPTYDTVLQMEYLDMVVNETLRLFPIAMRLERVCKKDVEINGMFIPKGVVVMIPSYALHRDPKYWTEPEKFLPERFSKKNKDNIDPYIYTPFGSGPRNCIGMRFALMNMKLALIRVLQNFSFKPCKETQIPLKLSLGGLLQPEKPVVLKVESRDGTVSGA

With N#Cc1cc(S(=O)(=O)Nc2ncns2)ccc1Oc1ccc(-c2cccc(C(F)(F)F)c2)cc1-c1ccnc(CNCCC2CCNCC2)c1 the Activity [1] was 7%, the inhibition [2] was 35% and the clearance [3] was 83.1 mL/min/kg. For the same compound, the inhibition [4] was -8%, the Activity [5] was 15% and the Activity [6] was 0%. It also gave an IC50 [7] of less than 30 pM, a clearance [8] of 17.8 mL/min/kg and an Activity [9] of 7%. It also gave a dose excreted at 1 h [10] of 74%, an IC50 [11] greater than 30 µM and a microsomal CLint [12] of less than 8 µL/min/mg. The Activity [13] was 0%, the solubility [14] was greater than 1840 µg/mL and the clearance [15] was 67.2 mL/min/kg. The inhibition [16] was 7%, the inhibition [17] was 11% and the IC50 [18] was greater than 25.2 µM. For the same compound, the EC50 [19] was greater than 10 µM, the IC50 [20] was 8.83 µM and the Activity [21] was 4%. The Activity [22] was -49%, the inhibition [23] was 84% and the Activity [24] was 6%. The Vd [25] was 0.46 L/kg and the IC50 [26] was 1.15 µM.
